Converted amounts (≈) assume the structure as drawn.
Key:
Type in all cases: functional
[1] = test system: Mycobacteroides abscessus; assay: Antimicrobial activity against Mycobacterium abscessus R31 isolate after 3 to 5 days by broth microdilution method
Procedure, shortened: (§1)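 Clinical isolates subcultured on Trypticase soy agar with 5% sheep blood, 30°C, 72 h. Colonies suspended in cation-supplemented Mueller-Hinton broth to a final inoculum of 5 × 10^5 CFU/ml. Twofold serial dilutions made in the same broth, final well concentrations 0.25 to 128 μg/ml. Trays incubated at 30°C; MIC read after 3 to 5 days.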

[2] = test system: Mycobacteroides abscessus; assay: Antimicrobial activity against Mycobacterium abscessus R39 isolate after 3 to 5 days by broth microdilution method; procedure, shortened: as §1
[3] = test system: Mycobacteroides abscessus; assay: Antimicrobial activity against Mycobacterium abscessus NTU445 isolate after 3 to 5 days by broth microdilution method; procedure, shortened: as §1
[4] = test system: Mycobacteroides abscessus; assay: Antimicrobial activity against Mycobacterium abscessus NTU459 isolate after 3 to 5 days by broth microdilution method; procedure, shortened: as §1
[5] = test system: Mycobacteroides abscessus; assay: Antimicrobial activity against Mycobacterium abscessus R51 isolate after 3 to 5 days by broth microdilution method; procedure, shortened: as §1
[6] = test system: Mycobacteroides abscessus; assay: Antimicrobial activity against Mycobacterium abscessus NTU446 isolate after 3 to 5 days by broth microdilution method; procedure, shortened: as §1
[7] = test system: Mycobacteroides abscessus; assay: Antimicrobial activity against Mycobacterium abscessus R47 isolate after 3 to 5 days by broth microdilution method; procedure, shortened: as §1
[8] = test system: Mycobacteroides abscessus; assay: Antimicrobial activity against Mycobacterium abscessus R50 isolate after 3 to 5 days by broth microdilution method; procedure, shortened: as §1
[9] = test system: Mycobacteroides abscessus; assay: Antimicrobial activity against Mycobacterium abscessus R54 isolate after 3 to 5 days by broth microdilution method; procedure, shortened: as §1
[10] = test system: Mycobacteroides abscessus; assay: Antimicrobial activity against Mycobacterium abscessus R61 isolate after 3 to 5 days by broth microdilution method; procedure, shortened: as §1
[11] = test system: Mycobacteroides abscessus; assay: Antimicrobial activity against Mycobacterium abscessus R65 isolate after 3 to 5 days by broth microdilution method; procedure, shortened: as §1
[12] = test system: Mycobacteroides abscessus; assay: Antimicrobial activity against Mycobacterium abscessus R53 isolate after 3 to 5 days by broth microdilution method; procedure, shortened: as §1
[13] = test system: Mycobacteroides abscessus; assay: Antimicrobial activity against Mycobacterium abscessus R49 isolate after 3 to 5 days by broth microdilution method; procedure, shortened: as §1
[14] = test system: Mycobacteroides abscessus; assay: Antimicrobial activity against Mycobacterium abscessus V120 isolate after 3 to 5 days by broth microdilution method; procedure, shortened: as §1
[15] = test system: Mycobacteroides abscessus; assay: Antimicrobial activity against Mycobacterium abscessus after 3 to 5 days by broth microdilution method; procedure, shortened: as §1
Mycobacteroides chelonae = assay: Antimicrobial activity against Mycobacterium chelonae after 3 to 5 days by broth microdilution method; procedure, shortened: as §1
[16] = test system: Mycolicibacterium fortuitum; assay: Antimicrobial activity against Mycobacterium fortuitum after 3 to 5 days by broth microdilution method; procedure, shortened: as §1
[17] = test system: Mycobacteroides abscessus; assay: Antimicrobial activity against Mycobacterium abscessus CH10 isolate after 3 to 5 days by broth microdilution method; procedure, shortened: as §1
[18] = test system: Mycolicibacterium fortuitum; assay: Antimicrobial activity against Mycobacterium fortuitum V13 isolate after 3 to 5 days by broth microdilution method; procedure, shortened: as §1
[19] = test system: Mycolicibacterium fortuitum; assay: Antimicrobial activity against Mycobacterium fortuitum V61 isolate after 3 to 5 days by broth microdilution method; procedure, shortened: as §1
[20] = test system: Mycolicibacterium fortuitum; assay: Antimicrobial activity against Mycobacterium fortuitum V146 isolate after 3 to 5 days by broth microdilution method; procedure, shortened: as §1

Row | SMILES | MIC [1] [µg/mL] | MIC [2] [µg/mL] | MIC [3] [µg/mL] | MIC [4] [µg/mL] | MIC [5] [µg/mL] | MIC [6] [µg/mL] | MIC [7] [µg/mL] | MIC [8] [µg/mL] | MIC [9] [µg/mL] | MIC [10] [µg/mL] | MIC [11] [µg/mL] | MIC [12] [µg/mL] | MIC [13] [µg/mL] | MIC [14] [µg/mL] | MIC50 [15] [µg/mL] | MIC90 [15] [µg/mL] | MIC50 (Mycobacteroides chelonae) [µg/mL] | MIC90 (Mycobacteroides chelonae) [µg/mL] | MIC50 [16] [µg/mL] | MIC90 [16] [µg/mL] | further results
1 | CN[C@@H]1[C@@H](O)[C@@H](O[C@@H]2[C@@H](O)[C@H](O[C@H]3O[C@H](CN)[C@@H](O)[C@H](O)[C@H]3O)[C@@H](N)C[C@H]2NC(=O)[C@@H](O)CN)OC[C@]1(C)O [ISEPAMICIN] | > 128 | 32 (≈ 56.2 µM) | 32 (≈ 56.2 µM) | 32 (≈ 56.2 µM) | 16 (≈ 28.1 µM) | 16 (≈ 28.1 µM) | 16 (≈ 28.1 µM) | 16 (≈ 28.1 µM) | 16 (≈ 28.1 µM) | 16 (≈ 28.1 µM) | 16 (≈ 28.1 µM) | 16 (≈ 28.1 µM) | 8 (≈ 14 µM) | 8 (≈ 14 µM) | 8 (≈ 14 µM) | 16 (≈ 28.1 µM) | 4 (≈ 7.02 µM) | 8 (≈ 14 µM) | 8 (≈ 14 µM) | 16 (≈ 28.1 µM) | MIC [17]: > 128 µg/mL; MIC [18]: 64 µg/mL (≈ 112 µM); MIC [19]: 32 µg/mL (≈ 56.2 µM); MIC [20]: 32 µg/mL (≈ 56.2 µM)
2 | NC[C@H]1O[C@H](O[C@H]2[C@H](O)[C@@H](O[C@H]3O[C@H](CO)[C@@H](O)[C@H](N)[C@H]3O)[C@H](N)C[C@@H]2N)[C@H](O)[C@@H](O)[C@@H]1O [KANAMYCIN] | > 128 | 16 (≈ 33 µM) | 16 (≈ 33 µM) | 16 (≈ 33 µM) | 16 (≈ 33 µM) | 8 (≈ 16.5 µM) | 8 (≈ 16.5 µM) | 8 (≈ 16.5 µM) | 8 (≈ 16.5 µM) | 8 (≈ 16.5 µM) | 8 (≈ 16.5 µM) | 4 (≈ 8.26 µM) | 4 (≈ 8.26 µM) | 8 (≈ 16.5 µM) | 8 (≈ 16.5 µM) | 8 (≈ 16.5 µM) | 4 (≈ 8.26 µM) | 8 (≈ 16.5 µM) | 8 (≈ 16.5 µM) | 32 (≈ 66 µM) | MIC [17]: > 128 µg/mL; MIC [18]: > 128 µg/mL; MIC [19]: 32 µg/mL (≈ 66 µM); MIC [20]: 32 µg/mL (≈ 66 µM)
3 | CN[C@@H]1[C@H](O[C@H]2[C@H](O[C@H]3[C@H](O)[C@@H](O)[C@H](N=C(N)N)[C@@H](O)[C@@H]3N=C(N)N)O[C@@H](C)[C@]2(O)C=O)O[C@@H](CO)[C@H](O)[C@H]1O (stereo in doubt) [STREPTOMYCIN] | > 128 | > 128 | > 128 | > 128 | > 128 | > 128 | > 128 | > 128 | > 128 | > 128 | > 128 | 128 (≈ 220 µM) | 128 (≈ 220 µM) | 128 (≈ 220 µM) | 128 (≈ 220 µM) | > 128 | 64 (≈ 110 µM) | 128 (≈ 220 µM) | 64 (≈ 110 µM) | 128 (≈ 220 µM) | MIC [17]: > 128 µg/mL; MIC [18]: 128 µg/mL (≈ 220 µM); MIC [19]: > 128 µg/mL; MIC [20]: > 128 µg/mL

The next lines start with results.

Row | MIC [1] [µg/mL] | MIC [2] [µg/mL] | MIC [3] [µg/mL] | MIC [4] [µg/mL] | MIC [5] [µg/mL] | MIC [6] [µg/mL] | MIC [7] [µg/mL] | MIC [8] [µg/mL] | MIC [9] [µg/mL] | MIC [10] [µg/mL] | MIC [11] [µg/mL] | MIC [12] [µg/mL] | MIC [13] [µg/mL] | MIC [14] [µg/mL] | MIC50 [15] [µg/mL] | MIC90 [15] [µg/mL] | MIC50 (Mycobacteroides chelonae) [µg/mL] | MIC90 (Mycobacteroides chelonae) [µg/mL] | MIC50 [16] [µg/mL] | MIC90 [16] [µg/mL] | SMILES | further results
4 | > 128 | 64 (≈ 109 µM) | 32 (≈ 54.6 µM) | 32 (≈ 54.6 µM) | 32 (≈ 54.6 µM) | 32 (≈ 54.6 µM) | 32 (≈ 54.6 µM) | 32 (≈ 54.6 µM) | 32 (≈ 54.6 µM) | 32 (≈ 54.6 µM) | 32 (≈ 54.6 µM) | 32 (≈ 54.6 µM) | 32 (≈ 54.6 µM) | 32 (≈ 54.6 µM) | 16 (≈ 27.3 µM) | 32 (≈ 54.6 µM) | 8 (≈ 13.7 µM) | 8 (≈ 13.7 µM) | 1 (≈ 1.71 µM) | 4 (≈ 6.83 µM) | NCC[C@H](O)C(=O)N[C@@H]1C[C@H](N)[C@@H](O[C@H]2O[C@H](CN)[C@@H](O)[C@H](O)[C@H]2O)[C@H](O)[C@H]1O[C@H]1O[C@H](CO)[C@@H](O)[C@H](N)[C@H]1O [AMIKACIN] | MIC [17]: > 128 µg/mL; MIC [18]: 4 µg/mL (≈ 6.83 µM); MIC [19]: 4 µg/mL (≈ 6.83 µM); MIC [20]: 4 µg/mL (≈ 6.83 µM)
5 | > 128 | 32 (≈ 68.4 µM) | 16 (≈ 34.2 µM) | 8 (≈ 17.1 µM) | 32 (≈ 68.4 µM) | 4 (≈ 8.56 µM) | 16 (≈ 34.2 µM) | 16 (≈ 34.2 µM) | 32 (≈ 68.4 µM) | 16 (≈ 34.2 µM) | 16 (≈ 34.2 µM) | 8 (≈ 17.1 µM) | 16 (≈ 34.2 µM) | 16 (≈ 34.2 µM) | 8 (≈ 17.1 µM) | 16 (≈ 34.2 µM) | 16 (≈ 34.2 µM) | 32 (≈ 68.4 µM) | 16 (≈ 34.2 µM) | 64 (≈ 137 µM) | NC[C@H]1O[C@H](O[C@H]2C(O)[C@@H](O[C@H]3O[C@H](CO)[C@@H](O)[C@H](N)[C@H]3O)[C@H](N)C[C@@H]2N)[C@H](N)C[C@@H]1O (single isomer, unassigned) [TOBRAMYCIN] | MIC [17]: > 128 µg/mL; MIC [18]: 128 µg/mL (≈ 274 µM); MIC [19]: 64 µg/mL (≈ 137 µM); MIC [20]: 64 µg/mL (≈ 137 µM)

Source: ChEMBL document CHEMBL1145515, “In Vitro activities of isepamicin, other aminoglycosides, and capreomycin against clinical isolates of rapidly growing mycobacteria in Taiwan” (2007)
